Laboratory results from ChEMBL document CHEMBL2169814, “Structure-based design, synthesis, and characterization of dual hotspot small-molecule HIV-1 entry inhibitors” (J Med Chem, 2012).
Activity calls are given as the source filed them. The rule behind the calls is not given here.

Legend:
[1] = Inhibition of ampotrophic murine leukemia virus envelope glycoprotein assessed as inhibition of viral entry in canine Cf2Th cells expressing human CD4 and CCR5 after 2 to 4 hrs by luciferase activity based luminescence assay
[2] = system: Human immunodeficiency virus 1; assay: Antiviral activity against HIV-1 YU2 infected in canine Cf2Th-CCR5 cells assessed as activation of viral infectivity after 2 to 4 hrs by luminometer relative to NBD-556; type: functional, organism-based
[3] = Inhibition of recombinant HIV-1 YU2 envelope glycoprotein-120 assessed as inhibition of viral entry in canine Cf2Th cells expressing CD4/CCR5 after 2 to 4 hrs by luciferase activity based luminescence assay; type: cell-based, Human immunodeficiency virus 1
Method in brief: (§1)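 Single-round luciferase-encoding recombinant HIV-1 pseudotyped with wild-type or mutant YU2 Env, made in 293T cells and dosed by RT units. Cf2Th/CD4-CCR5 cells seeded 24 h before. […] Cells lysed by freeze-thaw; luciferase read by luminometer.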

[4] = system: Human immunodeficiency virus 1; assay: Antiviral activity against HIV-1 YU2 infected in canine Cf2Th-CCR5 cells assessed as activation of viral infectivity after 2 to 4 hrs by luminometer relative to TS-II-224; type: functional, organism-based
[5] = system: Human immunodeficiency virus 1; assay: Antiviral activity against HIV-1 clade C Env pseudovirus assessed as geometric mean titer for virus neutralization to infect human TZM-bl cells by luciferase assay; type: functional, organism-based
Method in brief: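 Env-pseudoviruses were made in 293T cells cotransfected with rev/env plasmid and the env-deficient pSGΔ3env backbone, then harvested at 2 days. Virus (MOI ~0.01–0.1) was preincubated 30 min at 37°C with serially diluted compound in medium containing 10% DMSO, in duplicate, then used to infect TZM-bl cells. Luciferase read-out; IC50 from a 5-parameter Hill fit; geometric mean across isolates.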

[6] = Binding affinity to HIV-1 YU2 gp120 at 80 to 130 uM by VP-ITC analysis; set-up: species or system Human immunodeficiency virus 1
[7] = system: Human immunodeficiency virus 1; assay: Antiviral activity against HIV-1 clade B Env pseudovirus assessed as geometric mean titer for virus neutralization to infect human TZM-bl cells by luciferase assay; type: functional, organism-based; settings: Human immunodeficiency virus 1, clade B
Method in brief: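 Env-pseudoviruses made in 293T cells co-transfected with rev/env plasmid and env-deficient backbone (pSGΔ3env); supernatants harvested at 2 days, filtered. Virus (MOI ~0.01–0.1) preincubated 30 min at 37°C with serially diluted reagent (media with 10% DMSO), duplicate wells, then used to infect TZM-bl cells. Luciferase read-out; 5-parameter hill fit gives IC50/IC80; geometric mean titer across isolates.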

[8] = Cytotoxicity against canine Cf2Th-CD4-CCR5 assessed as cell viability at 1 to 100 uM after 48 hrs by luminometer; type: cell-based, Canis lupus familiaris; settings: dog, thymocyte
Method in brief: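 Cf2Th/CD4-CCR5 cells were seeded at 6×10^3/well 24 h ahead and exposed to compound at 1–100 μM (DMSO at 2% as control) for 2–4 h at 37°C. Medium was then topped up and cells were incubated 48 h at 37°C. After 30 min at room temperature, CellTiter-Glo was added for 5–10 min, and luminescence was read for 5 s.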

[9] = system: Human immunodeficiency virus 1; assay: Increase in binding of full length of HIV1 YU2 gp120 expressed into 17b in canine Cf2Th-CCR5 by SPR assay
[10] = system: Human immunodeficiency virus 1; assay: Increase in binding of minimal core of HIV1 YU2 gp120 into 17b in canine Cf2Th-CCR5 by SPR assay
[11] = system: Envelope glycoprotein gp160 (Human immunodeficiency virus type 1 group M subtype B (isolate HXB2)(HIV-1)), P04578 [S375W]; assay: Inhibition of recombinant HIV-1 YU2 envelope glycoprotein-120 S375W mutant assessed as inhibition of viral entry in canine Cf2Th cells expressing CD4/CCR5 after 2 to 4 hrs by luciferase activity based luminescence assay; type: cell-based; settings: Human immunodeficiency virus 1
Method in brief: as §1

[12] = Inhibition of recombinant HIV-1 89.6 envelope glycoprotein-120 assessed as inhibition of viral entry in canine Cf2Th cells expressing CD4/CCR5 after 2 to 4 hrs by luciferase activity based luminescence assay; type: cell-based, Human immunodeficiency virus 1
Method in brief: (§2)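 Single-round luciferase-reporter viruses were made in 293T cells with Gag-Pol packaging and Env plasmids (A-MLV Env plus rev), then normalized by RT activity. […] Cf2Th/CD4-CCR5 or CD4-CXCR4 targets were exposed for 2–4 h, cultured 48 h, lysed by freeze-thaw, and luciferase was read.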

[13] = Inhibition of recombinant HIV-1 HXBc2 envelope glycoprotein-120 assessed as inhibition of viral entry in canine Cf2Th cells expressing CD4/CCR5 after 2 to 4 hrs by luciferase activity based luminescence assay; type: cell-based, Human immunodeficiency virus 1
Method in brief: as §2

[14] = Inhibition of recombinant HIV-1 ADA envelope glycoprotein-120 assessed as inhibition of viral entry in canine Cf2Th cells expressing CD4/CCR5 after 2 to 4 hrs by luciferase activity based luminescence assay; type: cell-based, Human immunodeficiency virus 1
Method in brief: as §2

[15] = Inhibition of recombinant HIV-1 KB9 envelope glycoprotein-120 assessed as inhibition of viral entry in canine Cf2Th cells expressing CD4/CCR5 after 2 to 4 hrs by luciferase activity based luminescence assay; type: cell-based, Human immunodeficiency virus 1
Method in brief: as §2

[16] = Inhibition of recombinant HIV-1 JRFL envelope glycoprotein-120 assessed as inhibition of viral entry in canine Cf2Th cells expressing CD4/CCR5 after 2 to 4 hrs by luciferase activity based luminescence assay; type: cell-based, Human immunodeficiency virus 1
Method in brief: as §2

[17] = system: Human immunodeficiency virus 1; assay: Antiviral activity against HIV-1 YU2 infected in canine Cf2Th-CCR5 cells assessed as activation of viral infectivity after 2 to 4 hrs by luminometer relative to JRC-I-191; type: functional, organism-based

Compound | IC50 [1] [µM] | Activity [2] | IC50 [3] [µM] | Activity [4] | Activity [5] | Kd [6] [µM] | IC50 [7] [µM] | Activity [8] | Activity [9] | Activity [10] | Activity [11] | IC50 [12] [µM] | IC50 [13] [µM] | IC50 [14] [µM] | IC50 [15] [µM] | IC50 [16] [µM] | Activity [17]
CC1(C)CC(NC(=O)C(=O)Nc2ccc(Cl)c(F)c2)CC(C)(C)N1 | > 100 | Active | 54.4 |  |  |  |  |  |  |  |  |  |  |  |  |  | 
N=C(N)N[C@H]1Cc2ccccc2[C@@H]1NC(=O)C(=O)Nc1ccc(Cl)c(F)c1.O=CO | > 100 |  | 22.9 | inactive | Active | 0.25 | 7.9 | Non-toxic | Active | Active | inactive |  |  |  |  |  | 
CC1(C)CC(NC(=O)C(=O)Nc2ccc(Br)cc2)CC(C)(C)N1 | > 100 | Active | > 100 |  |  | 2.2 |  |  |  |  |  |  |  |  |  |  | 
N=C(N)N[C@@H]1Cc2ccccc2[C@H]1NC(=O)C(=O)Nc1ccc(Cl)c(F)c1 | > 100 |  | 21.3 | inactive | Active | 0.3 | 8.9 |  | Active | Active | inactive |  |  |  |  |  | 
CC1(C)CC(NC(=O)C(=O)Nc2ccc(Cl)cc2)CC(C)(C)N1 | > 100 |  | > 100 |  | Active |  | 29.3 |  |  |  |  |  |  |  |  |  | 
N[C@H]1Cc2ccccc2[C@@H]1NC(=O)C(=O)Nc1ccc(Cl)c(F)c1 | 56.9 |  | 53.9 | Active |  |  |  |  | Active | Active |  | 50 | 50 | 50 | 50 | 50 | 
CN1C(C)(C)CC(NC(=O)C(=O)Nc2ccc(Cl)c(F)c2)CC1(C)C | 93.4 |  | 48.8 |  |  |  |  |  | Active | Active |  |  |  |  |  |  | Active
N[C@@H]1Cc2ccccc2[C@H]1NC(=O)C(=O)Nc1ccc(Cl)c(F)c1 | 85.9 |  | 86.9 | Active |  | 1.1 |  |  | Active | Active |  | 50 | 50 | 50 | 50 | 50 | 
